Test results as given in ChEMBL document CHEMBL2203220, “Linear and cyclic dipeptides with antimalarial activity” (Bioorg Med Chem Lett, 2012).
Where a SMILES comes first, the peptide text is derived from it. [ ]: non-standard residue; d: D form. The star is where a group is joined. ξ: configuration not given here. Boc = CC(C)(C)OC(=O)*; ξOrn = NCCCC(N)C(=O)O; OtBu = CC(C)(C)O*; Sar = CNCC(=O)O

What was measured:
[1] = test system: Plasmodium berghei; assay: Antimalarial activity against Plasmodium berghei; assay type: functional, organism-based
Procedure, shortened: (§1)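 P. berghei cultures were exposed to peptides in PBS with 0.1% DMSO and 5% ethanol for 16 h at 37 °C, with chloroquine as positive control. Smears were made from 0.5 mL culture samples and schizonts counted per 2000 erythrocytes. Four concentrations were each run in duplicate and averaged. IC50 is the concentration giving 50% fewer schizonts than drug-free controls, extrapolated from the concentration–response curve.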

[2] = test system: Plasmodium berghei; assay: Antimalarial activity against schizonts of chloroquine-sensitive Plasmodium berghei ANKA 2.34 assessed as chemosuppression of schizont numbers at 200 uM after 16 hrs relative to control; assay type: functional
Procedure, shortened: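 Peptides in PBS with 0.1% DMSO and 5% ethanol were incubated with P. berghei cultures for 16 h at 37 °C, with chloroquine as positive control. Schizonts per 2000 erythrocytes were counted on smears from 0.5 mL culture samples, in duplicate and averaged. Reduction in schizont number is expressed against drug-free control cultures.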

[3] = test system: Plasmodium berghei; assay: Antimalarial activity against schizonts of chloroquine-sensitive Plasmodium berghei ANKA 2.34 after 16 hrs; assay type: functional, organism-based; details: ANKA 2.34, 16 h; procedure, shortened: as §1

Row | SMILES | IC50 [1] [µM] | Activity [2] [%] | IC50 [3] [µM]
1 | NCCCC[C@H](N)C(=O)N[C@@H](Cc1ccccc1)C(=O)N[C@@H](Cc1ccccc1)C(=O)NC(CCCN)C(=O)O (stereo not given in full) (H-KFF[ξOrn]-OH) | 2.5 |  | 
2 | NCCCC(NC(=O)[C@H](Cc1ccccc1)NC(=O)C(CCCN)NC(=O)[C@@H](N)Cc1ccccc1)C(=O)O (stereo not given in full) (H-F[ξOrn]F[ξOrn]-OH) | 2.5 |  | 
3 | COC(=O)[C@@H](NC(=O)[C@@H](CCCNC(=O)OCc1ccccc1)NC(=O)OC(C)(C)C)C(C)C |  | 57.2 | 3.05
4 | CC(C)[C@@H]1NC(=O)CNC1=O |  | 88.03 | 3.23
5 | CC(C)(C)OC(=O)NCC(=O)N[C@@H](Cc1ccccc1)C(=O)OC(C)(C)C (Boc-Gly-Phe-OtBu) |  | 54.26 | 164
6 | CC(C)(C)OC(=O)N[C@@H](CCCNC(=O)OCc1ccccc1)C(=O)N[C@@H](Cc1ccccc1)C(=O)OC(C)(C)C |  | 35.29 | > 200
7 | CC(C)[C@H](NC(=O)[C@@H](CCCNC(=O)OCc1ccccc1)NC(=O)OC(C)(C)C)C(=O)OC(C)(C)C |  | 72.64 | 2.78
8 | CC(C)[C@H](NC(=O)CNC(=O)OC(C)(C)C)C(=O)OC(C)(C)C (Boc-Gly-Val-OtBu) |  | 59.55 | 3.16
9 | CC(C)(C)OC(=O)N[C@@H](Cc1ccccc1)C(=O)N[C@@H](Cc1ccccc1)C(=O)OC(C)(C)C (Boc-Phe-Phe-OtBu) |  | 55.73 | 112
10 | CN(CC(=O)OC(C)(C)C)C(=O)[C@H](Cc1ccccc1)NC(=O)OC(C)(C)C (Boc-Phe-[Sar]-OtBu) |  | 79.41 | 3.38
11 | CC(C)[C@H](NC(=O)OC(C)(C)C)C(=O)N[C@H](C(=O)OC(C)(C)C)C(C)C (Boc-Val-Val-OtBu) |  | 77.64 | 2.81
12 | COC(=O)[C@H](Cc1ccccc1)NC(=O)[C@H](CCCNC(=O)OCc1ccccc1)NC(=O)OC(C)(C)C |  | 40 | > 200
13 | CCN(CC)CCCC(C)Nc1ccnc2cc(Cl)ccc12 (stereo not given) [CHLOROQUINE] |  | 100 | 0.06
14 | O=C(NCCC[C@@H]1NC(=O)[C@H](Cc2ccccc2)NC1=O)OCc1ccccc1 |  | 72.93 | 123
15 | CC(C)[C@H](NC(=O)[C@H](CCCNC(=O)OCc1ccccc1)NC(=O)OC(C)(C)C)C(=O)OC(C)(C)C |  | 55.73 | 33.9
16 | CC(C)[C@H](NC(=O)[C@H](Cc1ccccc1)NC(=O)OC(C)(C)C)C(=O)OC(C)(C)C (Boc-Phe-Val-OtBu) |  | 77.94 | 3.23
17 | COC(=O)CN(C)C(=O)[C@H](Cc1ccccc1)NC(=O)OC(C)(C)C (Boc-Phe-[Sar]-OMe) |  | 79.41 | 3.63
18 | CN1CC(=O)N[C@@H](Cc2ccccc2)C1=O |  | 83.76 | 2.26
19 | CC(C)[C@H](NC(=O)OC(C)(C)C)C(=O)N[C@@H](Cc1ccccc1)C(=O)OC(C)(C)C (Boc-Val-Phe-OtBu) |  | 73.08 | 7.07
20 | CC(C)[C@@H]1NC(=O)[C@H](Cc2ccccc2)NC1=O |  | 61.07 | 3.89
21 | CC(C)[C@@H]1NC(=O)[C@H](CCCCNC(=O)OCc2ccccc2)NC1=O |  | 79.2 | 3.12
22 | CC(C)[C@@H]1NC(=O)[C@H](CCCNC(=O)OCc2ccccc2)NC1=O |  | 69.23 | 66
23 | CC(C)[C@@H]1NC(=O)[C@@H](CCCNC(=O)OCc2ccccc2)NC1=O |  | 70.08 | 3.09
24 | O=C1CNC(=O)[C@H](Cc2ccccc2)N1 |  | 70.37 | 4.26
25 | O=C1N[C@@H](Cc2ccccc2)C(=O)N[C@H]1Cc1ccccc1 |  | 84.33 | 2.54
26 | CC(C)[C@@H]1NC(=O)[C@H](C(C)C)NC1=O |  | 87.18 | 2.45
